Measurements published in ChEMBL document CHEMBL1138047, “Synthesis and biological evaluation of 2-amino-3-(3',4',5'-trimethoxybenzoyl)-5-aryl thiophenes as a new class of potent antitubulin agents” (J Med Chem, 2006).
The source made the active and inactive calls. The rule behind the calls is not given here.

Key:
K562 [1] = assay: Induction of apoptosis in K562 cell line; type: functional, Homo sapiens
Tubulin = Tubulin (Bos taurus, UniProt Q6B856+Q862L2+Q862F3); assay: Inhibition of tubulin polymerization in bovine brain by tubulin assembly assay
In short: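 Purified bovine brain tubulin (10 µM) in glutamate buffer was preincubated with a concentration range of compound at 30 °C, then cooled to 0 °C. GTP was added, the mixture rewarmed to 30 °C and assembly followed by turbidity.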

K562 [2] = assay: Antiproliferative activity against human K562 cell line; type: functional, cell-based
In short: (§1)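 Exponentially growing cells in RPMI 1640 with 10% fetal calf serum, 2 mM L-glutamine, […], penicillin/streptomycin were exposed to increasing drug concentrations (DMSO stock 1 mg/mL, final DMSO ≤0.01%, matched DMSO controls). Cells counted by Coulter counter after 48 h. IC50 = concentration giving 50% inhibition versus untreated controls. Duplicate cultures per concentration, ≥3 independent experiments, mean ± SE.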

K562 [3] = assay: Cell cycle arrest in K562 cells at sub-G1 phase cell; type: functional, cell-based; conditions: Homo sapiens
In short: (§2)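 K562 cells cultured with compound at 3 or 10 nM, or at levels giving 50% and 75% growth inhibition, versus untreated cells. Cells (1 × 10⁶) stained with propidium iodide for 30 min. Sub-G1 (DNA-breakage) fraction measured by flow cytometry.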

Tubulin (Bos taurus) = assay: Inhibition of [3H]colchicine binding to tubulin at 1 uM
L1210 = assay: Antiproliferative activity against mouse L1210 cell line; type: functional, cell-based; in short: as §1
K562 [4] = assay: Cell cycle arrest in K562 cells at sub-G1 phase cell at 10 nM; type: functional, cell-based; conditions: Homo sapiens; in short: as §2
K562 [5] = assay: Cell cycle arrest in K562 cells at sub-G1 phase cell at 3 nM; type: functional, cell-based; conditions: Homo sapiens; in short: as §2
K562 [6] = assay: Cell cycle arrest in K562 cells at G2/M phase; type: functional, cell-based; conditions: Homo sapiens
In short: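 K562 cells cultured 24 h with compound at concentrations giving 25%, 50% and 75% growth inhibition, or without compound. Cells (1 × 10⁶) stained with propidium iodide for 30 min and analysed by flow cytometry for G1, S, G2/M and sub-G1 fractions. DMSO vehicle.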

Row | SMILES | IC50 (Tubulin) | IC50 (K562 [2]) | inhibition (Tubulin (Bos taurus)) | IC50 (L1210) | also measured
1 | COc1cc(C(=O)c2cc(-c3ccc(C)cc3)sc2N)cc(OC)c1OC | 1100 nM | 4.72 nM | 71% | 3.52 nM | Activity (K562 [1]): 20.5%; Activity (K562 [3]): Active
2 | COc1cc(C(=O)c2cc(I)sc2N)cc(OC)c1OC |  | 342 nM |  | 1150 nM | 
3 | CCc1cc(C(=O)c2cc(OC)c(OC)c(OC)c2)c(N)s1 |  | 9000 nM |  | > 10000 nM | 
4 | COc1cc(C(=O)c2cc(-c3ccc(C(F)(F)F)cc3)sc2N)cc(OC)c1OC |  | 70.3 nM |  | 73.7 nM | 
5 | COc1cc(C(=O)c2c(-c3ccccc3)csc2N)cc(OC)c1OC |  | > 10000 nM |  | > 10000 nM | 
6 | COc1cc(C(=O)c2cc(-c3ccc(Cl)cc3)sc2N)cc(OC)c1OC | 980 nM | 14.7 nM | 68% | 6.96 nM | 
7 | COc1cc(C(=O)c2c(N)sc(-c3ccccc3)c2-c2ccccc2)cc(OC)c1OC |  | 8500 nM |  | 6950 nM | 
8 | COc1ccc(C(=O)c2cc(-c3ccccc3)sc2N)cc1OC |  | 85.5 nM |  | 537 nM | 
9 | COc1ccc(C(=O)c2cc(-c3ccccc3)sc2N)cc1 |  | 4670 nM |  | > 10000 nM | 
10 | COc1cc(C(=O)c2c(N)sc(-c3ccccc3)c2C)cc(OC)c1OC | 2200 nM | 6.42 nM | 37% | 18.2 nM | 
11 | COc1cc(C(=O)c2cc(-c3ccc(Cl)c(Cl)c3)sc2N)cc(OC)c1OC |  | 362 nM |  | 337 nM | 
12 | COc1ccc(-c2cc(C(=O)c3cc(OC)c(OC)c(OC)c3)c(N)s2)cc1 | 1700 nM | 4.47 nM | 64% | 6.52 nM | 
13 | COc1cccc(-c2cc(C(=O)c3cc(OC)c(OC)c(OC)c3)c(N)s2)c1 | 1700 nM | 10.1 nM | 58% | 20.8 nM | 
14 | COc1cc(C(=O)c2cc(-c3ccccc3)sc2N)cc(OC)c1OC | 1900 nM | 3.75 nM | 60% | 2.52 nM | Activity (K562 [1]): 87.5%; Activity (K562 [4]): Active; Activity (K562 [3]): Active; Activity (K562 [5]): Active
15 | COc1cc(C(=O)c2cc(Br)sc2N)cc(OC)c1OC |  | 1680 nM |  | 4250 nM | 
16 | COc1ccc(/C=C\c2cc(OC)c(OC)c(OC)c2)cc1O [COMBRETASTATIN A4] |  | 3.6 nM |  | 8.3 nM | 
17 | COc1cc(C(=O)c2cc(-c3ccc(F)cc3)sc2N)cc(OC)c1OC | 1100 nM | 2.82 nM | 82% | 2.15 nM | Activity (K562 [1]): 64.5%; Activity (K562 [3]): Active; Activity (K562 [6]): Dose-dependent effect
18 | COc1cc(C(=O)c2c(C)csc2N)cc(OC)c1OC |  | 219 nM |  | 262 nM | 
19 | COc1ccccc1-c1cc(C(=O)c2cc(OC)c(OC)c(OC)c2)c(N)s1 |  | 7.75 nM |  | 9 nM | 
20 | COc1cc(C(=O)c2c(N)sc(C)c2C)cc(OC)c1OC |  | 790 nM |  | 3900 nM | 
21 | COc1cc(C(=O)c2cc(-c3ccc(OC)c(OC)c3OC)sc2N)cc(OC)c1OC |  | 1100 nM |  | 1650 nM | 
22 | CCCCCc1cc(C(=O)c2cc(OC)c(OC)c(OC)c2)c(N)s1 |  | 1490 nM |  | 1320 nM | 
23 | COc1cc(C(=O)c2ccsc2N)cc(OC)c1OC |  | 1270 nM |  | 3150 nM | 
